Results on 10 compounds are retold here after ChEMBL document CHEMBL1139460 (J Med Chem, 2005).

A word on the Ki: it is a measure of affinity in units of concentration, obtained from inhibition or displacement. The half-life is the time in which the quantity being followed falls by half. Broadly, the bioavailability is the share of a dose that reaches the circulation, judged against a reference dose that is usually intravenous.

The target in series [1] is T1, GABA-A receptor; alpha-2/beta-3/gamma-2 (Homo sapiens) (UniProt P18507+P28472+P47869). The series is described as follows: Efficacy at human recombinant GABAA alpha-2-beta-3-gamma-2 receptor expressed in Xenopus laevis oocytes by two electrode voltage clamp method relative to GABA. The format is cell-based. To be noted: Oocyte. In outline: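 Human α2β3γ2 GABA-A receptors were transiently expressed in Xenopus oocytes and recorded by two-electrode voltage clamp. […] Efficacy is the percent modulation of the submaximal GABA EC20 ion current.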
In general terms: Two-electrode voltage clamp holds a large cell at a set potential and records current.

Series [2] has as its target T2, GABA-A receptor; alpha-3/beta-3/gamma-2 (Homo sapiens, UniProt P18507+P28472+P34903).
T2 sequence (P18507 whole entry): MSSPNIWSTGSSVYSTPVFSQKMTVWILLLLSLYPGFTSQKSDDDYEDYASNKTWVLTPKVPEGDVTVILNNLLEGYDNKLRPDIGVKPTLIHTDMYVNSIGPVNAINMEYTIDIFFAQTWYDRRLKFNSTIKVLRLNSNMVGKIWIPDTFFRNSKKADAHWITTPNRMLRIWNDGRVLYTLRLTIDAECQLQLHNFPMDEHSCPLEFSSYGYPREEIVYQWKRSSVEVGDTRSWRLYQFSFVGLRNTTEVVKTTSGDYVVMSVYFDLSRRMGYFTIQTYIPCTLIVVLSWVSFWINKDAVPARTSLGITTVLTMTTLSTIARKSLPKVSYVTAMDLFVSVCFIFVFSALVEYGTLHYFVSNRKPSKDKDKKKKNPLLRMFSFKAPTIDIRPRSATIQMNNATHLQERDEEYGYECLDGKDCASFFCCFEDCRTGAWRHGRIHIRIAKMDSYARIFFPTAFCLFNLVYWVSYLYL
T2 sequence (P28472 whole entry): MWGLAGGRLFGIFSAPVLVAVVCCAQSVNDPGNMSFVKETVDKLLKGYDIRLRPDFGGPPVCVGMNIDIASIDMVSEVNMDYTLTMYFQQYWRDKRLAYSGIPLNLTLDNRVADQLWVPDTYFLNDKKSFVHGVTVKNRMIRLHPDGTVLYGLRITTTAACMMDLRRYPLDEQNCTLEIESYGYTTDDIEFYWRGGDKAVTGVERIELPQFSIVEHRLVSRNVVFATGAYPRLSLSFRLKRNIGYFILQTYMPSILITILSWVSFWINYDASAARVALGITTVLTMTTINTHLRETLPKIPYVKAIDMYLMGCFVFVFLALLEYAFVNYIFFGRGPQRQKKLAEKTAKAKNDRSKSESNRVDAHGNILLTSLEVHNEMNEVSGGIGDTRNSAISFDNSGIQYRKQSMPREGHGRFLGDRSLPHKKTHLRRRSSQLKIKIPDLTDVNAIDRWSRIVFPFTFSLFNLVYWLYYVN
T2 sequence (P34903 whole entry): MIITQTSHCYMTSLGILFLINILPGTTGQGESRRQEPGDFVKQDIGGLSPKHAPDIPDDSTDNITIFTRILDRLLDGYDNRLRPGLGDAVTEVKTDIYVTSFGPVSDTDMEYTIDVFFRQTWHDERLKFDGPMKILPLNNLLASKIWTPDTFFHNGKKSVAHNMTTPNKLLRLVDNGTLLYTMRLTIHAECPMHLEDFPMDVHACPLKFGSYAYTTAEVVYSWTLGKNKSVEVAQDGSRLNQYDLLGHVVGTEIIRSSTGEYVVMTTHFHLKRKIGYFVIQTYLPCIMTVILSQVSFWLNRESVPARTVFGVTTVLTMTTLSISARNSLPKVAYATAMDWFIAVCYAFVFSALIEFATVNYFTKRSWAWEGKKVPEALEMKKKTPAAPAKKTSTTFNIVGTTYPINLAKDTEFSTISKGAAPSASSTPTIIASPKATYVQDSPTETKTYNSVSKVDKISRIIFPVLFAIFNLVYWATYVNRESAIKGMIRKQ
The series is described as follows: Displacement of [3H]Ro 15-1788 from human recombinant GABAA alpha-3-beta-3-gamma-2 receptor expressed in L(tk-) cells. In kind it is cell-based. Background: Displacement assays read how much labelled ligand stays bound in the presence of the test substance.

Series [3] addresses T3, GABA-A receptor; alpha-1/beta-3/gamma-2 (Homo sapiens) (UniProt P14867+P18507+P28472). Put plainly: Efficacy at human recombinant GABAA alpha-1-beta-3-gamma-2 receptor expressed in Xenopus laevis oocytes by two electrode voltage clamp method relative to GABA. The format is cell-based. To be noted: Oocyte.
Series [4] concerns the target T4, GABA-A receptor; alpha-3/beta-3/gamma-2 (Homo sapiens) (UniProt P18507+P28472+P34903). Put plainly: Efficacy at human recombinant GABAA alpha-3-beta-3-gamma-2 receptor expressed in Xenopus laevis oocytes by two electrode voltage clamp method relative to GABA. In kind it is cell-based. To be noted: Oocyte.
Series [5] has as its target T5, GABA-A receptor; alpha-2/beta-3/gamma-2 (Homo sapiens, UniProt P18507+P28472+P47869).
T5 sequence (P18507 whole entry): T2 sequence (P18507 whole entry)
T5 sequence (P28472 whole entry): T2 sequence (P28472 whole entry)
T5 sequence (P47869 whole entry): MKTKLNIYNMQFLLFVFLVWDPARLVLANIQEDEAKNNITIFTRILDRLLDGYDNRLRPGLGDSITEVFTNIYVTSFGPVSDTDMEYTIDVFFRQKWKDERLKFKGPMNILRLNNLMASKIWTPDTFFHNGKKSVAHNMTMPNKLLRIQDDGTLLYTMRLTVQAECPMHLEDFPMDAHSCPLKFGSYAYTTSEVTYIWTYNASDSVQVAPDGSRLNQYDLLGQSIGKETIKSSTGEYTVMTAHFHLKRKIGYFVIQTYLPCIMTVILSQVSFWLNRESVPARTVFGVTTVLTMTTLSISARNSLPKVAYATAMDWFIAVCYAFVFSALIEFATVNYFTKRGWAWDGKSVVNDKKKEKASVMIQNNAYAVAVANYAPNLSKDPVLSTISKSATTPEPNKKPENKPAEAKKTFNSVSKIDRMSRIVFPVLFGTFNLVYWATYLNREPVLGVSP
Put plainly: Displacement of [3H]Ro 15-1788 from human recombinant GABAA alpha-2-beta-3-gamma-2 receptor expressed in L(tk-) cells. The format is cell-based.

Series [6] has as its target T4, GABA-A receptor; alpha-3/beta-3/gamma-2 (Homo sapiens). Put plainly: Efficacy at human recombinant GABAA alpha-3-beta-3-gamma-2 receptor expressed in L(tk-) cells by two electrode voltage clamp method relative to GABA. In kind it is cell-based. In a few lines: (§1)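 Receptors stably expressed in L(tk-) fibroblasts; percent modulation of the submaximal (EC20) GABA response, multiple drug concentrations assessed.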

The target in series [7] is T3, GABA-A receptor; alpha-1/beta-3/gamma-2 (Homo sapiens). Put plainly: Efficacy at human recombinant GABAA alpha-1-beta-3-gamma-2 receptor expressed in L(tk-) cells by two electrode voltage clamp method relative to GABA. In kind it is cell-based. In outline: as §1
Series [8] concerns the target T1, GABA-A receptor; alpha-2/beta-3/gamma-2 (Homo sapiens). The series is described as follows: Efficacy at human recombinant GABAA alpha-2-beta-3-gamma-2 receptor expressed in L(tk-) cells by two electrode voltage clamp method relative to GABA. The format is cell-based. In outline: as §1
The target in series [9] is T6, GABA-A receptor; alpha-1/beta-3/gamma-2 (Homo sapiens, UniProt P14867+P18507+P28472).
T6 sequence (P14867 whole entry): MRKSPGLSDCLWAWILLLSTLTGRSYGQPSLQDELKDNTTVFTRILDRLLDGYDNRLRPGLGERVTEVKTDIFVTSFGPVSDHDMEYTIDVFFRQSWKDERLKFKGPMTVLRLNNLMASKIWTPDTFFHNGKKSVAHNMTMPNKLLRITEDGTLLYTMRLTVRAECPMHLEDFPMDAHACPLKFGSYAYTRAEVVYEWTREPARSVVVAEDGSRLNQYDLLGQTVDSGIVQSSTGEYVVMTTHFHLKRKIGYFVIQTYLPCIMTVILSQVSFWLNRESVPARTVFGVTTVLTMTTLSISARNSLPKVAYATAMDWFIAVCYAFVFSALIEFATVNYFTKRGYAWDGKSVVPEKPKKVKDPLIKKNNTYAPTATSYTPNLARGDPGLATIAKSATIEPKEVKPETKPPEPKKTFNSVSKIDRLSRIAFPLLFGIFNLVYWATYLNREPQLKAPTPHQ
T6 sequence (P18507 whole entry): T2 sequence (P18507 whole entry)
T6 sequence (P28472 whole entry): T2 sequence (P28472 whole entry)
Put plainly: Displacement of [3H]Ro 15-1788 from human recombinant GABAA alpha-1-beta-3-gamma-2 receptor expressed in L(tk-) cells. The format is cell-based.

In series [10] the test system is Rattus norvegicus. Put plainly: Receptor occupancy at GABAA receptor in rat at 30 mg/kg, po. In kind it is functional.
Series [11] relates to Mus musculus. The series is described as follows: Receptor occupancy in vivo by displacement of [3H]Ro 15-1788 binding from GABAA receptor in orally dosed Swiss Webster mouse. In kind it is functional. Particulars: po, read-out: ID50 (the source's name).
Series [12] has as its system Rattus norvegicus. The series is described as follows: Sedative effect in orally dosed rat at by chain-pulling assay. In kind it is functional, organism-based.
Series [13] can be described thus: Half life in dog. The format is ADME, organism-based, Canis lupus familiaris. To be noted: in vivo.
The test system of series [14] is Rattus norvegicus. Put plainly: Receptor occupancy at GABAA receptor in rat at 3 mg/kg, po. In kind it is functional.
For series [15], the system named is Rattus norvegicus. The series is described as follows: Receptor occupancy at GABAA receptor in rat at 1 mg/kg, po. The format is functional.
Series [16] has as its system Rattus norvegicus. Put plainly: Anxiolytic effect in rat at 3 mg/kg, po by anxiety assay. In kind it is functional, organism-based. Details: dose 3 mg/kg.
Series [17] can be described thus: Bioavailability in dog. The format is ADME, organism-based, Canis lupus familiaris. To be noted: in vivo.
A short description of series [18]: Half life in rat. The format is ADME, organism-based. Particulars: in vivo.
Series [19] relates to Rattus norvegicus. Put plainly: Anxiolytic effect in rat at 1 mg/kg, po by anxiolytic assay. In kind it is functional, organism-based. Details: dose 1 mg/kg.
Series [20] in a line: Bioavailability in rat. In kind it is ADME, organism-based. To be noted: in vivo.

Activity calls are given as the source filed them. The rule behind the calls is not given here.

For the compound `c1ccc(-c2nnc3c4c(c(OCc5ccccn5)nn23)C2CCC4CC2)cc1`, the Efficacy in series [1] was determined as 23%; in series [3], 51%; in series [4], 38%. Moreover, in [2], the Ki came out at 12 nM.

Turning to `Cn1ncnc1COc1nn2c(-c3ccccc3)nnc2cc1C1CCC1`, the Ki in [5] was found to be 0.25 nM; in series [2], 0.17 nM; in [9] it was 0.23 nM. The Efficacy is 72% in series [6], 27% in [7] and 41% in [8].

On to `Cn1ncnc1COc1nn2c(-c3ccccc3)nnc2cc1C1CCCC1`, for which the Ki came to 0.73 nM in series [5], 0.34 nM in [2] and 0.38 nM in series [9]. For the same compound, the Efficacy in [6] came to 63%; in series [7], 47%.

For the compound `Cn1ncnc1COc1nn2c(-c3ccccc3)nnc2cc1-c1ccccc1`, the values for the Ki in series [5], in series [2] and in [9] were 2.6 nM, 1.2 nM and 0.78 nM, respectively. Further, the Efficacy was 94% in [3] and 115% in [4].

For the compound `Cn1ncnc1COc1nn2c(-c3ccccc3)nnc2cc1C1CCCCC1`, the Ki in series [5] turned out to be 14 nM; in [2], 4.8 nM; in series [9] it was 6.2 nM. Further, the Efficacy in series [3] came out at 65%; in series [4] it was 109%.

In the case of `c1ccc(-c2cc3nnc(-c4ccccc4)n3nc2OCc2ccccn2)cc1`, the values for the Ki in series [5], in series [2] and in series [9] were 2.9 nM, 1.8 nM and 1.1 nM, respectively. For the same compound, the Efficacy in [3] came out at 80%; in [4] it was 77%.

Take `Cc1ccc(-c2nc3ccc(C)cn3c2CC(=O)N(C)C)cc1`: the Efficacy in series [1] worked out at 123%; in [3] it was 160%.

`Cn1ncnc1COc1nn2c(-c3ccccc3)nnc2cc1C(C)(C)C`: the values for the Ki in [2] and in series [9] were 0.14 nM and 0.36 nM, respectively. In addition, the results for the Efficacy in [6] and in series [7] were 34% and 0%, respectively.

With `CN1C(=O)CN=C(c2ccccc2)c2cc(Cl)ccc21`, the Efficacy in series [1] is 115%.

Take `CCn1ncnc1COc1nn2c(-c3ccccc3F)nnc2cc1C(C)(C)C` [MK-0777]: the Activity is on record as 99% in [10], 88% in series [14] and 70% in [15]. Besides, in series [11], the ED50 came to 0.42 mg/kg. For the same compound, the Ki in series [5] is 0.31 nM; in series [2], 0.2 nM; in series [9], 0.27 nM. Moreover, the outcome in series [12] was inactive. Also, the half-life was 1.5 h in series [13] and 1.4 h in series [18]. Besides, the outcome in [16] and in series [19] was Active. Moreover, the figures for the bioavailability in series [17] and in [20] were 53% and 35%, respectively.
